# High-throughput results from PubChem.
# Insulin prom act = TRM-6 insulin promoter activation. hit rate 0.81% among 130,000. TRM-6 cells, insulin promoter eGFP reporter, imaging; plate-scaled: unstimulated 0, stimulated control 100. activation, % at 2 µM. AID 1296;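 active = activation at 2 µM above a set limit, confirmed on inspection of the cell images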;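 note: share of cells whose green reporter signal exceeds an intensity cutoff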
#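 Test system: human fetal islet-derived TRM-6 cells with tamoxifen-inducible insulin promoter–eGFP reporter; schedule: overnight tamoxifen, then two-day compound incubation at 37 °C; measured by: high-content imaging of fixed cells with Hoechst nuclear stain; evaluation: percent cells above green-intensity threshold, converted to percent activation versus plate controls; control set: stimulated and unstimulated wells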
# Active calls of the source: *. The sample as a whole holds a higher share of hits than the screen did.
SMILES,Insulin prom act
CC1(C)C(=O)C2(CCCCC2)C(=O)OC1c1ccc(O)cc1 (stereo not drawn),16
Cc1ccc(NC(=O)CC(O)(C(F)(F)F)C(F)(F)F)cc1,-77
COC(=O)c1ccccc1NC(=O)CNC(=O)c1ccco1,0
O=S(=O)(c1ccc(S(=O)(=O)N(Cc2ccccc2)Cc2ccco2)cc1)N1CCCC1,494*
Cc1ccc(N2C(=O)CSC2c2ccccn2)cc1Cl (stereo not drawn),-5
O=C1NC(=O)/C(=C\c2cn(Cc3ccccc3F)c3ccccc23)N1,0
CC(=O)N1C(=S)NC(=O)/C1=C1/C(=O)N(CC(=O)Nc2cccc(C)c2)c2ccccc21,108*
N#Cc1c(N)nc2c(c1-c1ccncc1)CCCC2,0
Cc1cc(C)c2cc(CN(Cc3cccnc3)C(=O)c3ccc(F)cc3)c(Cl)nc2c1,130*
O=C1NC2c3ccccc3C(=O)N2c2c1cnn2-c1ccccc1 (stereo not drawn),-5
O=C(CSc1nncs1)Nc1cc(-c2ccccc2)nn1-c1ccccc1,-3
CCOC(=O)N1CCC(NC(=O)c2cc(S(=O)(=O)N3CCCCC3)ccc2F)CC1,-3
Cc1cc(C)nc(NC(=O)CSc2nc3ccccc3o2)n1,8
CN(C)/C=N/c1ncc(C(=O)OC(C)(C)C)s1,0
COC(=O)c1c(O)cc(C(C)(C)C)n(-c2ccccc2)c1=O,-2
CCc1ccc(NC(=S)N(CCN2CCCCC2)Cc2ccco2)cc1,-9
COc1cccc(N2CCN(C3CC(=O)N(c4cccc(Cl)c4)C3=O)CC2)c1 (stereo not drawn),-4
O=C(CSc1ncc(-c2ccccc2)n1-c1ccccc1)NCc1ccco1,3
O=C(CSc1nc2ccccc2s1)CSc1nc2ccccc2s1,94*
O=C(O)c1ccc(CNC(=O)c2ccc(C(F)(F)F)cc2)cc1,-73
CCN1/C(=C/c2ccc3cc(C)cc(C)c3[n+]2CC)Sc2cc(C)ccc21,413*
COC(=O)C1CN(S(=O)(=O)c2ccc(C)cc2)CCN1S(=O)(=O)c1ccc(C)cc1 (stereo not drawn),136*
CCN(CC)C(=O)C1CCCN(C(=S)Nc2cccc3ccccc23)C1 (stereo not drawn),0
COc1ccc(CCc2nnc(CCC(=O)N(C)Cc3ccnc4ccccc34)o2)cc1,10
CC(C)(C)c1cc(C(=O)N2CCN(c3ncccn3)CC2)ccn1,-64
SMILES,Insulin prom act
COC(=O)C(CCSC)NC(=O)c1cccc([N+](=O)[O-])c1 (stereo not drawn),10
O=C1NCCN1Cc1cccc(Cl)c1,0
COc1ccc(S(=O)(=O)NCC(=O)Nc2cccc(C)c2C)cc1OC,6
COC(=O)c1ccccc1NC(=O)c1ccc(-c2cccc(Cl)c2)o1,0
CC(=O)Nc1ccc(S(=O)(=O)CCC#N)cc1,8
O=C(NC1CCCCC1)C(c1ccco1)N(Cc1cccnc1)C(=O)C1COc2ccccc2O1 (stereo not drawn),7
COc1cc2nc(CN3CCN(S(=O)(=O)c4ccc(Cl)cc4)CC3)[nH]c(=O)c2cc1OC,0
O=C(CSc1nc2ccccc2[nH]1)N1CCN(S(=O)(=O)c2ccc(Cl)cc2)CC1,97*
O=C(CN1CCC(NC(=O)c2cccc(F)c2)CC1)NCc1ccccc1F,7
O=C(OCc1ccccc1)N1CCOCCOCCN(C(=O)OCc2ccccc2)CCOCCOCC1,0
O=C(NCCCN1CCN(c2ccccc2F)CC1)Nc1ccccc1[N+](=O)[O-],-78
O=S(=O)(NC1CCCC1)c1ccc(S(=O)(=O)N2CCN(c3ccccc3)CC2)cc1,-4
O=C(c1cnccn1)N(c1ccccc1)C1(C(=O)NC2CCCC2)CCCCC1,100*
CCCN1Cc2cccc(C(=O)Nc3ccc(-c4nc5ccccc5[nH]4)cc3)c2C1=O,0
Nc1nonc1NC(=O)CSc1nc2ccccc2s1,4
COc1ccccc1/C=C/C(=O)NCC(=O)N/N=C(\CCC(=O)O)c1ccccc1,9
Cn1nc(C(=O)NCc2ccccn2)c2ccccc2c1=O,-20
COc1cc(C(=O)Nc2ccccc2C2COC(=O)C2=N)cc(OC)c1OC (stereo not drawn),-5
Cc1ccc(SC(C)C(=O)NCC(C)C)cc1 (stereo not drawn),519*
COc1cccc(-n2c(SCC(N)=O)nc3c([nH]c4ccccc43)c2=O)c1,252*
O=C1CC(C(=O)Nc2cccc(F)c2)n2ncnc2N1 (stereo not drawn),9
CC(c1ccc(F)cc1)n1c(Cn2ncc3ccccc3c2=O)n[nH]c1=S (stereo not drawn),-4
CCN(CC)CCCN1C(=O)C(=O)/C(=C(/O)c2ccc(C)cc2)C1c1ccccn1 (stereo not drawn),0
CCOC(=O)c1c(-c2ccc(C)cc2)csc1NC(=O)C1CCCO1 (stereo not drawn),-2
COc1ccc(CNS(=O)(=O)c2cc(OCC(N)=O)c(C)cc2Cl)cc1,-7
O=S1(=O)N=C2CCCCCN2C(c2ccc(Br)cc2)N1 (stereo not drawn),6
O=C(CSc1nc2ccccc2o1)N/N=C/c1ccccc1,3
Cc1cc(C(=O)COC(=O)CN=C2NS(=O)(=O)c3ccccc32)c(C)n1CCc1ccc(Cl)cc1,0
COc1ccc(S(=O)NC2CCCCC2)c(OC)c1C (stereo not drawn),8
Cc1ccccc1NC(=O)c1ccc(CN2CCC(Cc3ccccc3)CC2)cc1,-6
